Experimental data from ChEMBL document CHEMBL1150428, “CYP53A15 of Cochliobolus lunatus, a target for natural antifungal compounds” (J Med Chem, 2008).
Values after ≈ are worked out from the molar mass of the structure shown.

What was measured:
[1] = tested on: Curvularia lunata; experiment: Antifungal activity against Cochliobolus lunatus delta bph at 5 mM assessed as initial growth inhibition time; assay type: functional
Procedure, shortened: (§1)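 Δbph deletion strain of C. lunatus (bph gene replaced by hph, hygromycin-selected) on agar with 5 mM test compound, in triplicate. Plates centrally inoculated with 7 mm mycelial disks from a 48 h culture. Radial growth rate (mm/h) measured; initial growth inhibition time (h) taken as the intercept of the extrapolated linear growth phase at 7 mm.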

[2] = tested on: Curvularia lunata; experiment: Antifungal activity against Cochliobolus lunatus at 5 mM assessed as initial growth inhibition time; assay type: functional
Procedure, shortened: (§2)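 C. lunatus m118 on agar plates in triplicate, each inhibitor at 5 mM alone or at 5 mM combined with 0.1 mM benzoic acid. Plates centrally inoculated with 7 mm mycelial disks taken from a 48 h solid culture. Radial growth rate (mm/h) from colony diameter over time. Initial growth inhibition time (h) is the time-axis intercept of the linear growth phase extrapolated to 7 mm diameter.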

[3] = tested on: Curvularia lunata; experiment: Antifungal activity against Cochliobolus lunatus at 5 mM assessed as radial growth rate; assay type: functional; procedure, shortened: as §2
[4] = tested on: Curvularia lunata; experiment: Antifungal activity against Cochliobolus lunatus at 0.1 mM assessed as initial growth inhibition time; assay type: functional; procedure, shortened: as §2
[5] = tested on: Curvularia lunata; experiment: Antifungal activity against Cochliobolus lunatus at 0.1 mM assessed as radial growth rate; assay type: functional; procedure, shortened: as §2
[6] = tested on: Curvularia lunata; experiment: Antifungal activity against Cochliobolus lunatus delta bph at 5 mM assessed as radial growth rate; assay type: functional; procedure, shortened: as §1
[7] = tested on: Curvularia lunata; experiment: Antifungal activity against Cochliobolus lunatus; assay type: functional
Procedure, shortened: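 C. lunatus m118 (wild type). MIC, the lowest concentration preventing visible growth after overnight incubation, determined by the Radford method.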

[8] = Inhibition of Cochliobolus lunatus CYP53A15 expressed in Escherichia coli; parameters: species or system Curvularia lunata
Procedure, shortened: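 His-tagged CYP53A15 from E. coli C43(DE3), Ni-NTA purified, reconstituted with rabbit liver NADPH-P450 reductase and DLPC in pH 7.4 phosphate. Reaction started with 1 mM NADPH and benzoate. para-Hydroxybenzoate formation quantified by HPLC of quenched reactions over time. Enzyme at 5 µM, inhibitors at 300 and 600 µM. Kinetic constants from simultaneous progress-curve analysis.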

MIC [7] [mM]	SMILES	Activity [1] [h]	Activity [2] [h]	Activity [3] [millimeter/hr]	Activity [4] [h]	Activity [5] [millimeter/hr]	Activity [6] [millimeter/hr]	Ki [8] [µM]
5 (≈ 611 µg/mL)	O=C(O)c1ccccc1 [BENZOIC ACID]	>1800	56	0.22	12	0.55	0	
	C/C=C\c1ccc(O)c(OC)c1 [ISOEUGENOL]	>1800	56	0.29			0	14.2
	COc1cc(C=O)ccc1O [VANILLIN]		12	0.55				29.7
	Cc1ccc(C(C)C)c(O)c1 [THYMOL]							8.2
	C=CCc1ccc(O)c(OC)c1 [EUGENOL]		20	0.57				26.2
